Active and inactive are the calls of the source. The calls are words filed in the database; no cut-off is given here.
Tests used:
D(1A) dopamine receptor = D(1A) dopamine receptor (Homo sapiens, UniProt P21728); assay: Displacement of […] from human D1 receptor expressed in HEK293T cell membranes; set-up: species or system HEK-293T
[1] = Displacement of […] from porcine cerebral cortex 5-HT1A receptor; set-up: species or system Sus scrofa
D(1B) dopamine receptor = D(1B) dopamine receptor (Homo sapiens, UniProt P21918); assay: Displacement of […] from human D5 receptor expressed in HEK293T cell membranes; set-up: species or system HEK-293T
D(3) dopamine receptor = D(3) dopamine receptor (Homo sapiens, UniProt P35462); assay: Displacement of [3H]spiperone from human D3 receptor expressed in CHO cell membranes
[2] = molecular target: 5-hydroxytryptamine receptor 2A (Homo sapiens, UniProt P28223); assay: Displacement of [3H]ketanserin from human 5-HT2A receptor expressed in HEK293T cell membranes; set-up: species or system HEK-293T
D(2) dopamine receptor [3] = molecular target: T1, D(2) dopamine receptor (Homo sapiens, UniProt P14416); assay: Displacement of [3H]spiperone from human D2-short receptor expressed in CHO cell membranes
D(4) dopamine receptor = molecular target: T2, D(4) dopamine receptor (Homo sapiens, UniProt P21917); assay: Displacement of [3H]spiperone from human D4 receptor expressed in CHO cell membranes
T2 sequence (P21917 whole entry): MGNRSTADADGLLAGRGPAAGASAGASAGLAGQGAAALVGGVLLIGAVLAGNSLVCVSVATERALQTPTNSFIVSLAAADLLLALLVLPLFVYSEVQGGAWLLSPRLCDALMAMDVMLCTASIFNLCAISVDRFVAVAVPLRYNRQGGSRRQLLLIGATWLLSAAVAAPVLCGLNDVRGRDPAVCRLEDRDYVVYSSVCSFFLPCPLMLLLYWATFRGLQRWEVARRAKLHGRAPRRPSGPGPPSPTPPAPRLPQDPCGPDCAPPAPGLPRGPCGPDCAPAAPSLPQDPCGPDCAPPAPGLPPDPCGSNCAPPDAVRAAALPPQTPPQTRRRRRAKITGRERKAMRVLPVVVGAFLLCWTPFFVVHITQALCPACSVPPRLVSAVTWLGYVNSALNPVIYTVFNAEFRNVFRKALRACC

D(2) dopamine receptor [4] = molecular target: T1, D(2) dopamine receptor; assay: Displacement of [3H]spiperone from human D2-long receptor expressed in CHO cell membranes
[5] = molecular target: D(3) dopamine receptor (Rattus norvegicus) (UniProt P19020); assay: Displacement of BP897 from D3 receptor in rat brain cortex at 5 MBq after 45 mins by phosphorus imaging based autoradiography; details: 5 M, tested as the 18F-labelled form
Homo sapiens [6] = organism: Homo sapiens; assay: Selectivity ratio of Ki for human D2-short receptor expressed in CHO cell membranes to Ki for human D3 receptor expressed in CHO cell membranes; format: cell-based
[7] = molecular target: D(3) dopamine receptor (Rattus norvegicus) (UniProt P19020); assay: Displacement of BP897 from D3 receptor in rat brain striatum at 5 MBq after 45 mins by phosphorus imaging based autoradiography; details: 5 M, tested as the 18F-labelled form
[8] = molecular target: D(3) dopamine receptor (Rattus norvegicus) (UniProt P19020); assay: Displacement of BP897 from D3 receptor in rat brain islands of calleja at 5 MBq after 45 mins by phosphorus imaging based autoradiography; details: 5 M, tested as the 18F-labelled form
Homo sapiens [9] = organism: Homo sapiens; assay: Selectivity ratio of Ki for human D2-long receptor expressed in CHO cell membranes to Ki for human D3 receptor expressed in CHO cell membranes; format: cell-based
[10] = molecular target: D(3) dopamine receptor (Rattus norvegicus) (UniProt P19020); assay: Displacement of BP897 from D3 receptor in rat brain lateral septum nuclei at 5 MBq after 45 mins by phosphorus imaging based autoradiography; details: 5 M, tested as the 18F-labelled form
Rhesus monkey [11] = assay: Reduction in food reinforcement-maintained behavior in monkey at 0.18 to 0.32 mg/kg, im administered as single dose 15 mins prior to food reinforcement during first component of session relative to control; format: functional, Macaca mulatta; set-up: scale not given: the % may be the effect or the level left; details: in the assay text read “0.32 mg/kg” for “0.18 to 0.32 mg/kg”
In short: (§1)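 Male rhesus monkeys trained to respond for cocaine and food under daily 2 h FR30 sessions. Sessions ran in order: food 1, a 100-min i.v. cocaine (or saline) component, then food 2. Saline pretreatment served as baseline. Values are mean ± S.E.M. of four experiments, with significance by two-tailed t-test (p < 0.05).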

Rhesus monkey [12] = assay: Reduction in food reinforcement-maintained behavior in monkey at 0.18 to 0.32 mg/kg, im administered as single dose 15 mins prior to food reinforcement during second component of session relative to control; format: functional, Macaca mulatta; set-up: scale not given: the % may be the effect or the level left; in short: as §1
Rhesus monkey [13] = assay: Reduction in cocaine-maintained responding in monkey administered im 15 mins prior to self administration of 0.1 mg/kg, iv per injection of cocaine for 100 mins; format: functional, organism-based; details: Macaca mulatta; in short: as §1
Rhesus monkey [14] = assay: Reduction in cocaine-maintained responding in monkey at 0.18 to 0.32 mg/kg, im administered as single dose 15 mins prior to self administration of 0.1 mg/kg, iv per injection of cocaine for 100 mins relative to control; format: functional, Macaca mulatta; set-up: scale not given: the % may be the effect or the level left; in short: as §1
Rhesus monkey [15] = assay: Reduction in cocaine-maintained responding in monkey at 0.18 to 0.32 mg/kg, im administered as single dose 15 mins prior to self administration of 0.003 mg/kg, iv per injection of cocaine for 100 mins relative to control; format: functional, Macaca mulatta; set-up: scale not given: the % may be the effect or the level left; in short: as §1
Rhesus monkey [16] = assay: Reduction in cocaine-maintained responding in monkey at 0.18 to 0.32 mg/kg, im administered as single dose 15 mins prior to self administration of 0.01 to 0.03 mg/kg, iv per injection of cocaine for 100 mins relative to control; format: functional, Macaca mulatta; set-up: scale not given: the % may be the effect or the level left; in short: as §1
[17] = Drug uptake in rat brain ependyma cell layer at 10 to 15 MBq, iv after 60 mins by phosphorus imaging based autoradiography; format: ADME, organism-based; details: in vivo, 1 h
In short: (§2)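 Rats injected with the [¹⁸F]-labelled radioligand, alone or co-injected with BP897. Coronal brain sections taken at 60 min p.i. for ex-vivo autoradiography and overlaid with HE-stained sections. Uptake expressed as region of interest-to-background ratio, with control animals compared against BP897 co-injected animals.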

[18] = Drug uptake in rat brain ventricles at 10 to 15 MBq, iv after 60 mins by phosphorus imaging based autoradiography; format: ADME, organism-based, Brain ventricle; details: in vivo, 1 h; in short: as §2
[19] = Drug uptake in rat brain calleja islands at 10 to 15 MBq, iv after 60 mins by phosphorus imaging based autoradiography; format: ADME, organism-based, Calleja island; details: in vivo, 1 h; in short: as §2
[20] = Drug uptake in rat brain plexus tissue at 10 to 15 MBq, iv after 60 mins by phosphorus imaging based autoradiography; format: ADME, organism-based; details: in vivo, 1 h; in short: as §2
[21] = Drug uptake in rat brain ventricles at 10 to 15 MBq, iv after 40 mins by PET imaging method; format: ADME, organism-based, Brain ventricle; details: in vivo
[22] = Drug uptake in rat pituitary gland at 10 to 15 MBq, iv after 40 mins pretreated with D3 ligand BP897 by PET imaging method; format: ADME, organism-based; details: in vivo
In short: (§3)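 In vivo PET scan of rats given the [¹⁸F]-labelled radioligand. Whole pituitary gland uptake measured at 40 min p.i. as %ID/g, with or without BP897 pretreatment.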

Brain = assay: Drug uptake in rat brain at 10 to 15 MBq, iv after 40 mins by PET imaging method; format: ADME, organism-based; details: in vivo
[23] = Drug uptake in rat pituitary gland at 10 to 15 MBq, iv after 40 mins by PET imaging method; format: ADME, organism-based; details: in vivo; in short: as §3
[24] = Drug uptake in rat brain striatum at 10 to 15 MBq, iv after 60 mins by phosphorus imaging based autoradiography; format: ADME, organism-based; details: in vivo, 1 h; in short: as §2
Homo sapiens [25] = organism: Homo sapiens; assay: Selectivity ratio of Ki for human 5-HT2A receptor expressed in HEK293T cell membranes to Ki for human D3 receptor expressed in CHO cell membranes; format: cell-based
Homo sapiens [26] = organism: Homo sapiens; assay: Selectivity ratio of Ki for human D1 receptor expressed in HEK293T cell membranes to Ki for human D3 receptor expressed in CHO cell membranes; format: cell-based
[27] = Selectivity ratio of Ki for porcine cerebral cortex 5-HT1A receptor to Ki for human D3 receptor expressed in CHO cell membranes; format: cell-based
Homo sapiens [28] = organism: Homo sapiens; assay: Selectivity ratio of Ki for human D5 receptor expressed in HEK293T cell membranes to Ki for human D3 receptor expressed in CHO cell membranes; format: cell-based
Homo sapiens [29] = organism: Homo sapiens; assay: Selectivity ratio of Ki for human D4 receptor expressed in CHO cell membranes to Ki for human D3 receptor expressed in CHO cell membranes; format: cell-based
[30] = tested as the 18F-labelled form

T1 sequence (P14416 whole entry): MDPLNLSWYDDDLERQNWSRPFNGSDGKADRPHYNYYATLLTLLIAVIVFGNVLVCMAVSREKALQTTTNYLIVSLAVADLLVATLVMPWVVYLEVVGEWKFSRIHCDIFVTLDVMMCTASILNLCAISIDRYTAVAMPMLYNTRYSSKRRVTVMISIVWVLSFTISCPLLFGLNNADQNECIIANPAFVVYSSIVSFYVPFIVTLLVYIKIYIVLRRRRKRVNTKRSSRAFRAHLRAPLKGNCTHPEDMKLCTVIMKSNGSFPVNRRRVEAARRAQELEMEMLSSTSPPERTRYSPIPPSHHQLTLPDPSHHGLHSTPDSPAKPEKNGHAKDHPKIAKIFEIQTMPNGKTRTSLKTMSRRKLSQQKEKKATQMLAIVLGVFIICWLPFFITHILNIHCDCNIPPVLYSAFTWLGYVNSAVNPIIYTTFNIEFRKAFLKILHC
Sequence of D(1B) dopamine receptor (P21918 whole entry): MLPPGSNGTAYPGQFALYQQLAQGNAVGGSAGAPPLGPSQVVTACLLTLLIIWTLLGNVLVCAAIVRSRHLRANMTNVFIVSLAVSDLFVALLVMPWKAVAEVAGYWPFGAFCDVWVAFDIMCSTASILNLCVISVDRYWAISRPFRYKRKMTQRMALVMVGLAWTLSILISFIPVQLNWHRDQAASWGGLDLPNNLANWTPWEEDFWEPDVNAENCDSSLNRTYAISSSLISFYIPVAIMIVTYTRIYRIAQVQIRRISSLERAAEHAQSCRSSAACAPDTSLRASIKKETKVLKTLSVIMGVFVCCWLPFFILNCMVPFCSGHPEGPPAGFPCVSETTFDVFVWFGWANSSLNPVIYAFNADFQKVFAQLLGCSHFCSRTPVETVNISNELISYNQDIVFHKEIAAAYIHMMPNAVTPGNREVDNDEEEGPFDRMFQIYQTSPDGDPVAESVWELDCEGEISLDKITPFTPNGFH
Sequence of D(3) dopamine receptor (P35462 whole entry): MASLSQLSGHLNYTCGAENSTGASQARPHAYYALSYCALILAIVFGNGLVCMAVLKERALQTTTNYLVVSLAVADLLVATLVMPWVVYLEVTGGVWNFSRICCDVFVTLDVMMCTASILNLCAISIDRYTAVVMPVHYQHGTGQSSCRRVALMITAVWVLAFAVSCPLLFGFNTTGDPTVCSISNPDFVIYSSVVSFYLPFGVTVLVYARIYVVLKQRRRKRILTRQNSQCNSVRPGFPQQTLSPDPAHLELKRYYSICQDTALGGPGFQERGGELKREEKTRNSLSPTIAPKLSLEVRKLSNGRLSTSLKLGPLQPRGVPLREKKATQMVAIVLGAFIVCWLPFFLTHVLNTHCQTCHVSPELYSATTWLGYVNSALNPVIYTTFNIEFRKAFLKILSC
Sequence of D(1A) dopamine receptor (P21728 whole entry): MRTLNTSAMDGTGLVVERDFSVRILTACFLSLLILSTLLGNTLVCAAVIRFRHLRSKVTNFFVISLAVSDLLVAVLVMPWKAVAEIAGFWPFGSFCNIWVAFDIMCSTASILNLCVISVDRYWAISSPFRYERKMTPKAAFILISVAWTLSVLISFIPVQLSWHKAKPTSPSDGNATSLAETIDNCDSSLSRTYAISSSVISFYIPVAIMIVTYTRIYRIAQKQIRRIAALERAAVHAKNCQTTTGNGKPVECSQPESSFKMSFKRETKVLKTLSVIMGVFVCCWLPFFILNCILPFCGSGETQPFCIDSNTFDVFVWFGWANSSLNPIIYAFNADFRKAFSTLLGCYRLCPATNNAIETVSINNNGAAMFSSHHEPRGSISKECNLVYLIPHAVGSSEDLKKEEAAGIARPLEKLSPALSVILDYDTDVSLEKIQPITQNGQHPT
Sequence of 5-hydroxytryptamine receptor 2A (P28223 whole entry): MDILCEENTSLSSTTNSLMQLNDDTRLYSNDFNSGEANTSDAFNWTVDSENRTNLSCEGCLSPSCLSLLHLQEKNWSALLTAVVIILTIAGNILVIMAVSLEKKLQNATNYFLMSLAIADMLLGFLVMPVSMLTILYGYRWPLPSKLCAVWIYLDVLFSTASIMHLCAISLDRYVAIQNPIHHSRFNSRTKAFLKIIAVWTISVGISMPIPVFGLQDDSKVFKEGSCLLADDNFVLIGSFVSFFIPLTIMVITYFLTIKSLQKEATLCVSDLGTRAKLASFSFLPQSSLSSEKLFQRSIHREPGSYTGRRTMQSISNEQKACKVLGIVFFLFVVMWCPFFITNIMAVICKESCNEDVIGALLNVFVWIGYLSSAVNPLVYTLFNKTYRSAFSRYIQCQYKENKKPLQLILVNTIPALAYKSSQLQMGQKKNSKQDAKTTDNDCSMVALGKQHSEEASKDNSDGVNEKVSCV
Sequence of D(3) dopamine receptor (Rattus norvegicus) (P19020 whole entry): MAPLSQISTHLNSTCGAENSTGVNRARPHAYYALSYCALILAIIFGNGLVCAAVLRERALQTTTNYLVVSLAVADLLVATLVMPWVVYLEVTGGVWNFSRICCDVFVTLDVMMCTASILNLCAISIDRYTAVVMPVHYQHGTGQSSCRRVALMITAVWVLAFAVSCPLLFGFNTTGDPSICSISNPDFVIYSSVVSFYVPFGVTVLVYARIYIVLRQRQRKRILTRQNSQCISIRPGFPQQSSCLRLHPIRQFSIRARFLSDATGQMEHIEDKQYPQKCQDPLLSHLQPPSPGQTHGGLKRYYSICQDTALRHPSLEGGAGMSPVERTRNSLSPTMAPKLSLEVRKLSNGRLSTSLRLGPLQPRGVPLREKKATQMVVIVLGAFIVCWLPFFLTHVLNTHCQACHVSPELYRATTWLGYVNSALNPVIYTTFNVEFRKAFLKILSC

| Structure (SMILES) | Ki (D(1A) dopamine receptor) [µM] | Ki [1] [µM] | Ki (D(1B) dopamine receptor) [µM] | Ki (D(3) dopamine receptor) [µM] | Ki [2] [µM] | Ki (D(2) dopamine receptor [3]) [µM] | Ki (D(4) dopamine receptor) [µM] | Ki (D(2) dopamine receptor [4]) [µM] | other results |
| --- | --- | --- | --- | --- | --- | --- | --- | --- | --- |
| O=C(NCCCCN1CC[N+]2(CCOc3ccccc32)CC1)c1cc2ccccn2n1 | 5.7 | 0.9 | > 50 | 0.2 | > 10 | 4.5 | > 10 | 6.3 | – |
| O=C(NCCCCN1CCN(c2ccccc2OCCF)CC1)c1cc2ccccn2n1 | 0.86 | 0.0065 | 3.8 | 0.00031 | 0.52 | 0.021 | 0.16 | 0.039 | inhibition [5]: Active; Ratio Ki (Homo sapiens [6]; [30]): 68; inhibition [7]: Active; inhibition [8]: Active; Ratio Ki (Homo sapiens [9]; [30]): 130; inhibition [10]: Active |
| COc1ccccc1N1CCN(CCCCNC(=O)c2cc3ccccn3n2)CC1 | – | 0.01 | – | – | – | – | – | – | Activity (Rhesus monkey [11]): 30%; Activity (Rhesus monkey [12]): 80%; Activity (Rhesus monkey [13]): Dose-dependent effect; Activity (Rhesus monkey [14]): 45%; Activity (Rhesus monkey [15]): <25%; Activity (Rhesus monkey [16]): 70 - 75% |
| O=C(NCCCCN1CCN(c2ccccc2OCC[18F])CC1)c1cc2ccccn2n1 | – | – | – | 0.00031 | – | – | – | – | Drug uptake [17]: Active; Drug uptake [18]: Active; Drug uptake [19]: Not Active; Drug uptake [20]: Active; Drug uptake [21]: Active; Drug uptake [22]: Not Active; Drug uptake (Brain): Active; Drug uptake [23]: 0.394 % ID/g; Drug uptake [24]: Not Active |
| CC(C)(C)c1nc(N2CCN(CCCCNC(=O)c3cc4ccccc4s3)CC2)cc(C(F)(F)F)n1 | > 10 | > 50 | > 10 | 0.0024 | 7.1 | 2.7 | > 10 | 4 | Ratio Ki (Homo sapiens [25]): 1000 to 20000; Ratio Ki (Homo sapiens [26]): 1000 to 20000; Ratio Ki [27]: 1000 to 20000; Ratio Ki (Homo sapiens [6]): 1000 to 20000; Ratio Ki (Homo sapiens [28]): 1000 to 20000; Ratio Ki (Homo sapiens [29]): 1000 to 20000; Ratio Ki (Homo sapiens [9]): 1000 to 20000 |
| CN(C)C(=O)N[C@H]1CC[C@H](CCN2CCN(c3cccc(Cl)c3Cl)CC2)CC1 [CARIPRAZINE] | – | – | 7.9 | – | – | – | – | – | – |
| CC(C)(C)c1nc(N2CCN(CCCCNC(=O)c3cc4ccccn4n3)CC2)cc(C(F)(F)F)n1 | 7.5 | 9.8 | 5.7 | 0.0012 | 2.7 | 0.2 | 4.7 | 0.43 | Ratio Ki [27]: 8000 |

From ChEMBL document CHEMBL4052643, “Development of molecular tools based on the dopamine D3 receptor ligand FAUC 329 showing inhibiting effects on drug and food maintained behavior” (Bioorg Med Chem, 2017)
